From ChEMBL document CHEMBL4024800, “α-Amino-β-carboxymuconate-ε-semialdehyde Decarboxylase (ACMSD) Inhibitors as Novel Modulators of De Novo Nicotinamide Adenine Dinucleotide (NAD+) Biosynthesis” (J Med Chem, 2018)
Values after ≈ are worked out from the molar mass of the structure shown. Active and inactive are the calls of the source. The calls are words filed in the database; no cut-off is given here.

Columns and labels:
[1] = target: T1, 2-amino-3-carboxymuconate-6-semialdehyde decarboxylase (Homo sapiens, UniProt Q8TDX5); assay: Inhibition of human ACMSD expressed in Pichia pastoris using ACMS as substrate by coupled spectrophotometric assay
Method in brief: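 Recombinant enzyme purified from Pichia pastoris; ACMS substrate generated in a pre-assay mix from 10 μM 3-hydroxyanthranilic acid by Ralstonia metallidurans 3-hydroxyanthranilate 3,4-dioxygenase, formation monitored at 360 nm. Enzyme and compound then added together; activity from initial rate of absorbance decrease minus a no-enzyme control. Serial dilutions, 1.0% DMSO throughout. IC50 from concentration–response curves, mean ± SD of three independent experiments.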
Target sequence in this assay (Q8TDX5 whole entry): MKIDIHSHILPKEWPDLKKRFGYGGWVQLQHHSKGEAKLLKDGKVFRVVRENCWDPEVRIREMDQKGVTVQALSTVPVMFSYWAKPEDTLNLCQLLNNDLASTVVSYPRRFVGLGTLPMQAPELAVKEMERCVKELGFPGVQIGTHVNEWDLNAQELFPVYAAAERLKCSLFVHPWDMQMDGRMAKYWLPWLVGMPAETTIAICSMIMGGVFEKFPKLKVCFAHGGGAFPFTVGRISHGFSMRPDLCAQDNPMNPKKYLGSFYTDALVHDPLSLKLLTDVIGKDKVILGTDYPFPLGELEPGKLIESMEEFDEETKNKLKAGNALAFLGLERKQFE

[2] = Drug uptake in mouse central nervous system at 5 mg/kg, po; format: ADME, organism-based; conditions: in vivo
[3] = AUClast in CD1 mouse at 0.5 mg/kg, iv measured up to 24 hrs post dose; format: ADME, organism-based; parameters: dose 0.5 mg/kg, time < 24 hr, route intravenous; conditions: in vivo
Method in brief: (§1)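 Mice given 0.5 mg/kg IV in saline containing 5% (v/v) DMSO and 20% (v/v) PEG400; blood pharmacokinetic parameters reported as means.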

[4] = AUClast in mouse liver at 5 mg/kg, po measured up to 8 hrs post dose; format: ADME, organism-based; parameters: dose 5 mg/kg, time < 8 hr, route oral
Method in brief: (§2)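 Mice dosed orally at 5 mg/kg in 0.5% (w/v) HPMC in water with 5% (v/v) DMSO; blood, liver and kidney concentrations followed to 8 h. AUC0–8h given in h·ng/mL; parameters reported as means.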

[5] = target: T2, Nuclear receptor subfamily 1 group I member 2 (Homo sapiens, UniProt O75469); assay: Activity at PXR (unknown origin)
T2 sequence (O75469 whole entry): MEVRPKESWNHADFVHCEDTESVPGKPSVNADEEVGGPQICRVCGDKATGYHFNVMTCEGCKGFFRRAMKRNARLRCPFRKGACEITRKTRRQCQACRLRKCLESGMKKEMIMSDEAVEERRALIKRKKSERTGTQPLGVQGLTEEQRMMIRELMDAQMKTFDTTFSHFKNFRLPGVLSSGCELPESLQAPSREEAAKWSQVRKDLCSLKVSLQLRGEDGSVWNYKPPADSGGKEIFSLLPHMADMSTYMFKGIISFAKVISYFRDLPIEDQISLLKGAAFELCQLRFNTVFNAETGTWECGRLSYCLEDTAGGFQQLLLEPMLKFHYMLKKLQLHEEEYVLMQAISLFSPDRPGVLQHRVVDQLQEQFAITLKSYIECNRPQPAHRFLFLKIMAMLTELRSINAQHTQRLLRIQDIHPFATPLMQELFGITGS
Method in brief: (§3)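 Eight-point serial dilutions tested in an in-house AlphaScreen-based nuclear receptor panel; activity derived from nonlinear regression curves.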

[6] = Half life in CD1 mouse at 0.5 mg/kg, iv measured up to 24 hrs post dose; format: ADME, organism-based; conditions: in vivo; method in brief: as §1
[7] = Solubility of compound in PBS buffer at pH 7.4 after 24 hrs by UV/vis-spectroscopic analysis; format: physicochemical
Method in brief: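 Compound in PBS pH 7.4 with 1% DMSO mixed, incubated 24 h and vacuum-filtered; filtrate read by UV/vis and relative solubility calculated from summed readings against a standard. Reported in mg/mL.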

[8] = Tmax in CD1 mouse at 5 mg/kg, po measured up to 8 hrs post dose; format: ADME, organism-based; conditions: in vivo; method in brief: as §2
[9] = Volume of distribution at steady state in CD1 mouse at 0.5 mg/kg, iv measured up to 24 hrs post dose; format: ADME, organism-based; conditions: in vivo, read-out: Vdss; method in brief: as §1
Cytochrome P450 2C19 = Cytochrome P450 2C19 (Homo sapiens, UniProt P33261); assay: Inhibition of recombinant human CYP2C19 expressed in baculosomes expression system using fluorogenic-BOMCC as substrate by fluorescent homogeneous assay; format: ADME
Method in brief: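 Recombinant CYP baculosomes with fluorogenic substrates, at concentrations below their Km; homogeneous fluorescence read-out, run in triplicate. IC50 classes: <1 μM potent, 1–10 μM moderate, >10 μM weak or none.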

[10] = Apparent passive permeability from apical to basolateral side in MDCK2-MDR1 cells at 3 uM after 90 mins by LC-MS/MS analysis; format: ADME, cell-based, Canis lupus familiaris; conditions: dog, MDCK-MDR1
Method in brief: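 MDCKII-MDR1 monolayers, HBSS transport medium pH 7.4; compound 3 μM for 90 min, run with and without a P-gp inhibitor, n = 3. Quantified by LC-MS/MS as analyte/internal-standard peak-area ratio; monolayer integrity checked with Lucifer yellow. Papp given in nm/sec, A>B.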

HepG2 = assay: Cytotoxicity against human HepG2 cells assessed as reduction in cell viability after 4 hrs by celltiter-glo assay; format: cell-based; conditions: hepg2, 4 h
Method in brief: (§4)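 HepG2 or AML12 cells, 5 × 10^3 per well, exposed to compound for 4 h at 37 °C. Viability read as ATP by CellTiter-Glo luminescence; tamoxifen control.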

[11] = target: Voltage-gated inwardly rectifying potassium channel KCNH2 (Homo sapiens, UniProt Q12809); assay: Displacement of red fluorescent channel ligand tracer from human ERG expressed in CHO cell membranes
Method in brief: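 Fluorescence polarisation kit: membranes from CHO cells stably expressing hERG, with a red fluorescent high-affinity tracer; competitors detected by tracer displacement, seen as lowered polarisation. Final DMSO 1%; E-4031 reference.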

[12] = Oral bioavailability in CD1 mouse at 5 mg/kg measured up to 8 hrs after dose; format: ADME, organism-based; conditions: in vivo; method in brief: as §2
[13] = Cytotoxicity against mouse AML-12 cells assessed as reduction in cell viability after 4 hrs by celltiter-glo assay; format: cell-based; conditions: aml-12, 4 h; method in brief: as §4
[14] = Clearance in CD1 mouse at 0.5 mg/kg, iv measured up to 24 hrs post dose; format: ADME, organism-based; conditions: in vivo; method in brief: as §1
[15] = Cmax in CD1 mouse at 5 mg/kg, po measured up to 8 hrs after dose; format: ADME, organism-based; parameters: dose 5 mg/kg, route oral; conditions: in vivo; method in brief: as §2
[16] = Drug uptake in mouse central nervous system at 5 mg/kg, po in presence of P-gp inhibitor Elacridar; format: ADME, organism-based; conditions: in vivo
[17] = AUClast in mouse blood at 5 mg/kg, po measured up to 8 hrs post dose; format: ADME, organism-based; parameters: time < 8 hr, dose 5 mg/kg, route oral; method in brief: as §2
[18] = AUClast in mouse kidney at 5 mg/kg, po measured up to 8 hrs post dose; format: ADME, organism-based; parameters: time < 8 hr, dose 5 mg/kg, route oral; method in brief: as §2
[19] = target: Kynurenine 3-monooxygenase (Rattus norvegicus, UniProt O88867); assay: Inhibition of rat liver KMO using [3,5-3H]-kynurenine substrate
[20] = target: T1, 2-amino-3-carboxymuconate-6-semialdehyde decarboxylase; assay: Inhibition of ACMSD in human primary hepatocytes assessed as increase in intracellular NAD+ levels at 5 uM after 48 hrs by NAD/NADH-Glo assay; format: cell-based
Target sequence in this assay (Q8TDX5 whole entry, looked up): as the sequence (Q8TDX5 whole entry) above

Homo sapiens [21] = organism: Homo sapiens; assay: Activity at TR (unknown origin); method in brief: as §3
Homo sapiens [22] = organism: Homo sapiens; assay: Activity at LXR (unknown origin); method in brief: as §3
[23] = target: T3, Vitamin D3 receptor (Homo sapiens) (UniProt P11473); assay: Activity at VDR (unknown origin); method in brief: as §3
T3 sequence (whole entry): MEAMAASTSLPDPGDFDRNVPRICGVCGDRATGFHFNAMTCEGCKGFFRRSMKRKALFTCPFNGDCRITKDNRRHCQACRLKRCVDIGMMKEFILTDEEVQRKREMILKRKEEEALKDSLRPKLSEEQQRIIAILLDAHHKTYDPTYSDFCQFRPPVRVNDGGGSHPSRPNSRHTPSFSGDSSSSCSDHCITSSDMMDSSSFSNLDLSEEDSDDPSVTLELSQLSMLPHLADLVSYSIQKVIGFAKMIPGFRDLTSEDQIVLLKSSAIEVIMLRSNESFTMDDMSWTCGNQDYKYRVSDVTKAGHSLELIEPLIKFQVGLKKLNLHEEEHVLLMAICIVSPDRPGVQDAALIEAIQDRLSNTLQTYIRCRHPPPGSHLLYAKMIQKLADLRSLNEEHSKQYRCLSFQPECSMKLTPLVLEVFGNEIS

[24] = target: T4, Glucocorticoid receptor (Homo sapiens) (UniProt P04150); assay: Activity at GR (unknown origin); method in brief: as §3
T4 sequence (whole entry): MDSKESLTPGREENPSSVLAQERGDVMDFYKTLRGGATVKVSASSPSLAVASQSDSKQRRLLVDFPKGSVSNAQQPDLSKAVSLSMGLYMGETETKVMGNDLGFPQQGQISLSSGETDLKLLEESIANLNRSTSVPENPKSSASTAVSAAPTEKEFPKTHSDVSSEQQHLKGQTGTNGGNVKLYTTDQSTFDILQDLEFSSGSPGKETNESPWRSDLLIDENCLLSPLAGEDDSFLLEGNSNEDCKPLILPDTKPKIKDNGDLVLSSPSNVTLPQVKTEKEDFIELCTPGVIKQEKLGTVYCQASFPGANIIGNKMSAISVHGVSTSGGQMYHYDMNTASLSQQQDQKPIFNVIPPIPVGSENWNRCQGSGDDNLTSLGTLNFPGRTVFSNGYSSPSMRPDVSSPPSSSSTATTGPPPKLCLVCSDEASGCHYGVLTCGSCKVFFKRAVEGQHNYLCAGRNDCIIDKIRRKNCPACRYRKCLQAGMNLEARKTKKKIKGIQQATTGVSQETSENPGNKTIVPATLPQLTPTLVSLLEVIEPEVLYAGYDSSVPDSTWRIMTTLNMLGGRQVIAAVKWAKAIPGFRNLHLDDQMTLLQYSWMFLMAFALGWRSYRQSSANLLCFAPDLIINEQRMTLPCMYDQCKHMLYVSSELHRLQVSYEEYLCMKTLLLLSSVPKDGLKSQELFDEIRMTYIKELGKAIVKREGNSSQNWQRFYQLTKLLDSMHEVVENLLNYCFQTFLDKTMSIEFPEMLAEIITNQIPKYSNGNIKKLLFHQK

Homo sapiens [25] = organism: Homo sapiens; assay: Activity at PPAR (unknown origin); method in brief: as §3
[26] = target: T5, Bile acid receptor (Homo sapiens) (UniProt Q96RI1); assay: Activity at FXR (unknown origin); method in brief: as §3
T5 sequence (whole entry): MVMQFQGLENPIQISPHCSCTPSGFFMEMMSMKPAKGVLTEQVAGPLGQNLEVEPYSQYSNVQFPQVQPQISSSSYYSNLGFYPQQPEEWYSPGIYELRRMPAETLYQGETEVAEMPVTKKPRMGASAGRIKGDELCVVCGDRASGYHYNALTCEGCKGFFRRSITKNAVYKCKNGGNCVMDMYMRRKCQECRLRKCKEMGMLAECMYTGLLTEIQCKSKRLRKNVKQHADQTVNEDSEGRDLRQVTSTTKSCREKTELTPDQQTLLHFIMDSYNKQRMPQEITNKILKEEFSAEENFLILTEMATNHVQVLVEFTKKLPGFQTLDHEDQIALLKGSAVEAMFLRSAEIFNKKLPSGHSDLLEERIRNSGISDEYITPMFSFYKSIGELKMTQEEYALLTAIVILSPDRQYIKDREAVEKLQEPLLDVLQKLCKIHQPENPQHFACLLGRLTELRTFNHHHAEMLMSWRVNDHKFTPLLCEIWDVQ

Homo sapiens [27] = organism: Homo sapiens; assay: Activity at RXR (unknown origin); method in brief: as §3

Chain of Voltage-gated inwardly rectifying potassium channel KCNH2 (Q12809 whole entry): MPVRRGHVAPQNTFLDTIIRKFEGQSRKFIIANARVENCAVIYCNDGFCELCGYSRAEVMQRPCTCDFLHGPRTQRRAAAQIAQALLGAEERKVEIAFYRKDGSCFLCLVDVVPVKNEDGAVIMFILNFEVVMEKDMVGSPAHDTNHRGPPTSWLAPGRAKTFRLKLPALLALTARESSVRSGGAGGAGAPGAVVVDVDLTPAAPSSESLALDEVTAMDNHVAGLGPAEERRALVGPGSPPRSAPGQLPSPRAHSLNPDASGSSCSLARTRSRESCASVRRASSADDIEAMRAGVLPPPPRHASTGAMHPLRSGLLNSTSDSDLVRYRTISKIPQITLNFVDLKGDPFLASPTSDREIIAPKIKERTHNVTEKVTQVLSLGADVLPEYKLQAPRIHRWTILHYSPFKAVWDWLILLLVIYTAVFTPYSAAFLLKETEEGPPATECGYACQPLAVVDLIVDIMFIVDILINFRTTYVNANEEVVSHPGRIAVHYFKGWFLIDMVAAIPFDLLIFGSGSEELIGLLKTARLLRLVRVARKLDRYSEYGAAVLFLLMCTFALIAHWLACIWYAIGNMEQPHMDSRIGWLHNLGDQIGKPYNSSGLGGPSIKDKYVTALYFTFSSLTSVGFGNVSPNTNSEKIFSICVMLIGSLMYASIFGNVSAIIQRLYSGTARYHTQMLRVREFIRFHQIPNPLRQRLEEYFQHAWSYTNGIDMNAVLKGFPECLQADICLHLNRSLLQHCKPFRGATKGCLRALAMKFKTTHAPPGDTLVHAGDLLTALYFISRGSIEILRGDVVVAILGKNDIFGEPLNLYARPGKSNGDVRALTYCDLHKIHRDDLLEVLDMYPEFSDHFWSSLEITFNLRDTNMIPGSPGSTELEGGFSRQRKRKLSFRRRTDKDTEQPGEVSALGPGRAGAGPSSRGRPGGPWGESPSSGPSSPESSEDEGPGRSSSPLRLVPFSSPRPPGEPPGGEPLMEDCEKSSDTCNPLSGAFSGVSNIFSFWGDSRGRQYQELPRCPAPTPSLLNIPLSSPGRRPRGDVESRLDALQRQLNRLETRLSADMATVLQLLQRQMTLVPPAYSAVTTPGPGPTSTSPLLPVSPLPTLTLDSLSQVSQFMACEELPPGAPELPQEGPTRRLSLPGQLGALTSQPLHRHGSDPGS
Chain of Kynurenine 3-monooxygenase (O88867 whole entry): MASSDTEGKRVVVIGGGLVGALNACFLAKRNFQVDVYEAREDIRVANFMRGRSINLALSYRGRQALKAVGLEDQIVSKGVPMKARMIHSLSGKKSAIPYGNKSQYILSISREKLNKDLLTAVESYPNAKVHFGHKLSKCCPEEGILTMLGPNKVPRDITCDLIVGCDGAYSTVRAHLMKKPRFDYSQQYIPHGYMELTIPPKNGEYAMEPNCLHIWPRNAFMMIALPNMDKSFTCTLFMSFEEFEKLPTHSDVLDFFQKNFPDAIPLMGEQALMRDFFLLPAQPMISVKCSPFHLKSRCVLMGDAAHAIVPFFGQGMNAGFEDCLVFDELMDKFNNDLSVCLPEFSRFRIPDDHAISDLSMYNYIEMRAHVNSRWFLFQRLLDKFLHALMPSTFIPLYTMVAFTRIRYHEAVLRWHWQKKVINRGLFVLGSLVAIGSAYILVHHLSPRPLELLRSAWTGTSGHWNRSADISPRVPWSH
Chain of Cytochrome P450 2C19 (P33261 whole entry): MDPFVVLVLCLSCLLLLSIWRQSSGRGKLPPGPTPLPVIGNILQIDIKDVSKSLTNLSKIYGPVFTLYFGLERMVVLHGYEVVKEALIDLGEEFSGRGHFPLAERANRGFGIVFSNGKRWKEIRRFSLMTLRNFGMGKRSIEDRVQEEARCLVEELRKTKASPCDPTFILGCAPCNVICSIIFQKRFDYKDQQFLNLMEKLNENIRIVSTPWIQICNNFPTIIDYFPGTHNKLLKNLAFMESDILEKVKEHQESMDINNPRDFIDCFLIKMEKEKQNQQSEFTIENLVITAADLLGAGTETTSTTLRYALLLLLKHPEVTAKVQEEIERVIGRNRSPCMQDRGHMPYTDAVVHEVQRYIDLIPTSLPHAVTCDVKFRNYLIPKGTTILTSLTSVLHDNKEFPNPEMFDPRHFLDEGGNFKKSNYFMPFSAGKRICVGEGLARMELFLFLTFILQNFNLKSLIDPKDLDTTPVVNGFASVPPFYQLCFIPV

## N#Cc1c(Cl)nc(SCc2cccc(C(=O)O)c2)nc1-c1ccccc1
[1]
  IC50: 316 nM

## N#Cc1c(-c2cccs2)nc(SCc2cccc(-c3nn[nH]n3)c2)[nH]c1=O
[2]
  Drug uptake: Not Active
[1]
  IC50: 3 nM
[3]
  AUC(0-t) at 24 h: 6900 ng·h/mL
[4]
  AUC(0-t) at 8 h: 4290 ng·h/mL
[5]
  Activity: Not Active
[6]
  half-life: 4.02 h
[7]
  solubility at 24 h: 1000 µg/mL (≈ 2540 µM)
[8]
  Tmax: 2 h
[9]
  Vd: 0.306 L/kg
Cytochrome P450 2C19
  IC50: 100 nM
[10]
  Papp A→B at 1.5 h, 3 µM: 0.584 ×10⁻⁶ cm/s
HepG2
  Activity: Non-Toxic
[11]
  inhibition (INH): Not Active
[12]
  bioavailability: 2.3%
[13]
  Activity: Non-Toxic
[14]
  clearance: 1.2 mL/min/kg
[15]
  Cmax: 255 ng/mL
[16]
  Drug uptake: Not Active
[17]
  AUC(0-t) at 8 h: 1620 ng·h/mL
[18]
  AUC(0-t) at 8 h: 2830 ng·h/mL

## N#Cc1c(-c2ccccc2)nc(SCc2cccc(C(=O)O)c2)[nH]c1=O
[1]
  IC50: 45 nM

## N#Cc1c(-c2ccccc2)nc(SCc2ccccc2)[nH]c1=O
[1]
  IC50: 4450 nM

## N#Cc1c(-c2cccs2)nc(SCc2cccc(C(=O)O)c2)[nH]c1=O
[1]
  IC50: 20 nM

## O=C(O)c1cccc(CSc2nc(-c3ccccc3)c(Br)c(=O)[nH]2)c1
[1]
  IC50: 99 nM

## O=C(O)c1cccc(CSc2nc(-c3ccccc3)c(Cl)c(=O)[nH]2)c1
[1]
  IC50: 151 nM

## Cc1nc(SCc2cccc(C(=O)O)c2)[nH]c(=O)c1C#N
[1]
  IC50: 1900 nM

## N#Cc1c(C2CCCCC2)nc(SCc2cccc(C(=O)O)c2)[nH]c1=O
[1]
  IC50: 89 nM

## N#Cc1c(-c2cccs2)nc(SCc2cccc(C(=O)NO)c2)[nH]c1=O
[1]
  IC50: 1750 nM

## O=C(O)C1CC1C(=O)c1ccc(Cl)c(Cl)c1 (stereo not given)
[19]
  IC50: 20 nM

## O=C(O)c1cccc(CSc2nc(-c3ccccc3)cc(=O)[nH]2)c1
[1]
  IC50: 1050 nM

## N#Cc1c(-c2cccs2)nc(SCc2cccc(-c3nnn[nH]3)c2)[nH]c1=O
[20]
  inhibition: Active
Homo sapiens [21]
  Activity: inactive
Homo sapiens [22]
  Activity: inactive
[23]
  Activity: inactive
[24]
  Activity: inactive
Homo sapiens [25]
  Activity: inactive
[26]
  Activity: inactive
Homo sapiens [27]
  Activity: inactive

## N#Cc1c(-c2cccs2)nc(SCc2cccc(-c3noc(C(F)(F)F)n3)c2)[nH]c1=O
[1]
  IC50: 3350 nM
